Data from ChEMBL document CHEMBL5252633, “Quinazolinone-1,2,3-triazole-acetamide conjugates as potent α-glucosidase inhibitors: synthesis, enzyme inhibition, kinetic analysis, and molecular docking study” (RSC Med Chem, 2023).
Each block holds one molecule with its values, some of them ahead of it. Calls of active or inactive are those of the source. No cut-off for these calls is given here.

How the values were obtained:
Alpha-glucosidase [1] = target: T1, Alpha-glucosidase (Saccharomyces cerevisiae S288c, UniProt P53341+P38158+P07265); assay: Inhibition of Saccharomyces cerevisiae alpha-glucosidase assessed as inhibition constant using p-nitrophenyl-alpha D-glucopyranoside as substrate preincubated for 15 mins followed by substrate addition and measured after 20 mins by Lineweaver-burk plot analysis; format: protein assay
Alpha-glucosidase [2] = target: T1, Alpha-glucosidase; assay: Inhibition of Saccharomyces cerevisiae alpha-glucosidase using p-nitrophenyl-alpha D-glucopyranoside as substrate preincubated for 15 mins followed by substrate addition and measured after 20 mins by spectrophotometer assay; format: protein assay
[3] = target: Maltase-glucoamylase (Homo sapiens) (UniProt O43451); assay: Inhibition of alpha-glucosidase (unknown origin) assessed as increase in Km using p-nitrophenyl-alpha D-glucopyranoside as substrate by Lineweaver-Burk plot analysis
Outline: (§1)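 Initial rates were measured with p-nitrophenyl α-D-glucopyranoside at 1–16 mM and inhibitor at 0, 1.2, 2.4 and 4.8 μM. Lineweaver–Burk plots (1/V against 1/[S]) at each inhibitor level gave Km and Vmax. Ki was estimated from a plot of Km against inhibitor concentration.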

[4] = target: Maltase-glucoamylase (Homo sapiens) (UniProt O43451); assay: Inhibition of alpha-glucosidase (unknown origin) assessed as change in Vmax using p-nitrophenyl-alpha D-glucopyranoside as substrate by Lineweaver-Burk plot analysis; outline: as §1
[5] = target: T2, Pancreatic triacylglycerol lipase (Homo sapiens, UniProt P16233); assay: Inhibition of pancreatic lipase (unknown origin)
T2 sequence (P16233 whole entry): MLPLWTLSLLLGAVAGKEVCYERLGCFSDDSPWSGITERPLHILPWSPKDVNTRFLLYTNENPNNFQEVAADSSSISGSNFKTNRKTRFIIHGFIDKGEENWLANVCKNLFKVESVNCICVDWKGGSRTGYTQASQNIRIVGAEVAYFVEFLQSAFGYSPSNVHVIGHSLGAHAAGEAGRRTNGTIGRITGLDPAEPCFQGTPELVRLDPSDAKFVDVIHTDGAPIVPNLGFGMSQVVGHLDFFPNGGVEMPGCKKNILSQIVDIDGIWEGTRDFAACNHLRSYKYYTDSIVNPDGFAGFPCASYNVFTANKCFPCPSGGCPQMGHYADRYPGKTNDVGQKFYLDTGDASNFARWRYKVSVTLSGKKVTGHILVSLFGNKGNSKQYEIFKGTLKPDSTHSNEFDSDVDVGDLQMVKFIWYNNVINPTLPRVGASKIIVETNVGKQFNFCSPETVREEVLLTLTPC

Sequence of Maltase-glucoamylase (Homo sapiens) (O43451 whole entry, looked up): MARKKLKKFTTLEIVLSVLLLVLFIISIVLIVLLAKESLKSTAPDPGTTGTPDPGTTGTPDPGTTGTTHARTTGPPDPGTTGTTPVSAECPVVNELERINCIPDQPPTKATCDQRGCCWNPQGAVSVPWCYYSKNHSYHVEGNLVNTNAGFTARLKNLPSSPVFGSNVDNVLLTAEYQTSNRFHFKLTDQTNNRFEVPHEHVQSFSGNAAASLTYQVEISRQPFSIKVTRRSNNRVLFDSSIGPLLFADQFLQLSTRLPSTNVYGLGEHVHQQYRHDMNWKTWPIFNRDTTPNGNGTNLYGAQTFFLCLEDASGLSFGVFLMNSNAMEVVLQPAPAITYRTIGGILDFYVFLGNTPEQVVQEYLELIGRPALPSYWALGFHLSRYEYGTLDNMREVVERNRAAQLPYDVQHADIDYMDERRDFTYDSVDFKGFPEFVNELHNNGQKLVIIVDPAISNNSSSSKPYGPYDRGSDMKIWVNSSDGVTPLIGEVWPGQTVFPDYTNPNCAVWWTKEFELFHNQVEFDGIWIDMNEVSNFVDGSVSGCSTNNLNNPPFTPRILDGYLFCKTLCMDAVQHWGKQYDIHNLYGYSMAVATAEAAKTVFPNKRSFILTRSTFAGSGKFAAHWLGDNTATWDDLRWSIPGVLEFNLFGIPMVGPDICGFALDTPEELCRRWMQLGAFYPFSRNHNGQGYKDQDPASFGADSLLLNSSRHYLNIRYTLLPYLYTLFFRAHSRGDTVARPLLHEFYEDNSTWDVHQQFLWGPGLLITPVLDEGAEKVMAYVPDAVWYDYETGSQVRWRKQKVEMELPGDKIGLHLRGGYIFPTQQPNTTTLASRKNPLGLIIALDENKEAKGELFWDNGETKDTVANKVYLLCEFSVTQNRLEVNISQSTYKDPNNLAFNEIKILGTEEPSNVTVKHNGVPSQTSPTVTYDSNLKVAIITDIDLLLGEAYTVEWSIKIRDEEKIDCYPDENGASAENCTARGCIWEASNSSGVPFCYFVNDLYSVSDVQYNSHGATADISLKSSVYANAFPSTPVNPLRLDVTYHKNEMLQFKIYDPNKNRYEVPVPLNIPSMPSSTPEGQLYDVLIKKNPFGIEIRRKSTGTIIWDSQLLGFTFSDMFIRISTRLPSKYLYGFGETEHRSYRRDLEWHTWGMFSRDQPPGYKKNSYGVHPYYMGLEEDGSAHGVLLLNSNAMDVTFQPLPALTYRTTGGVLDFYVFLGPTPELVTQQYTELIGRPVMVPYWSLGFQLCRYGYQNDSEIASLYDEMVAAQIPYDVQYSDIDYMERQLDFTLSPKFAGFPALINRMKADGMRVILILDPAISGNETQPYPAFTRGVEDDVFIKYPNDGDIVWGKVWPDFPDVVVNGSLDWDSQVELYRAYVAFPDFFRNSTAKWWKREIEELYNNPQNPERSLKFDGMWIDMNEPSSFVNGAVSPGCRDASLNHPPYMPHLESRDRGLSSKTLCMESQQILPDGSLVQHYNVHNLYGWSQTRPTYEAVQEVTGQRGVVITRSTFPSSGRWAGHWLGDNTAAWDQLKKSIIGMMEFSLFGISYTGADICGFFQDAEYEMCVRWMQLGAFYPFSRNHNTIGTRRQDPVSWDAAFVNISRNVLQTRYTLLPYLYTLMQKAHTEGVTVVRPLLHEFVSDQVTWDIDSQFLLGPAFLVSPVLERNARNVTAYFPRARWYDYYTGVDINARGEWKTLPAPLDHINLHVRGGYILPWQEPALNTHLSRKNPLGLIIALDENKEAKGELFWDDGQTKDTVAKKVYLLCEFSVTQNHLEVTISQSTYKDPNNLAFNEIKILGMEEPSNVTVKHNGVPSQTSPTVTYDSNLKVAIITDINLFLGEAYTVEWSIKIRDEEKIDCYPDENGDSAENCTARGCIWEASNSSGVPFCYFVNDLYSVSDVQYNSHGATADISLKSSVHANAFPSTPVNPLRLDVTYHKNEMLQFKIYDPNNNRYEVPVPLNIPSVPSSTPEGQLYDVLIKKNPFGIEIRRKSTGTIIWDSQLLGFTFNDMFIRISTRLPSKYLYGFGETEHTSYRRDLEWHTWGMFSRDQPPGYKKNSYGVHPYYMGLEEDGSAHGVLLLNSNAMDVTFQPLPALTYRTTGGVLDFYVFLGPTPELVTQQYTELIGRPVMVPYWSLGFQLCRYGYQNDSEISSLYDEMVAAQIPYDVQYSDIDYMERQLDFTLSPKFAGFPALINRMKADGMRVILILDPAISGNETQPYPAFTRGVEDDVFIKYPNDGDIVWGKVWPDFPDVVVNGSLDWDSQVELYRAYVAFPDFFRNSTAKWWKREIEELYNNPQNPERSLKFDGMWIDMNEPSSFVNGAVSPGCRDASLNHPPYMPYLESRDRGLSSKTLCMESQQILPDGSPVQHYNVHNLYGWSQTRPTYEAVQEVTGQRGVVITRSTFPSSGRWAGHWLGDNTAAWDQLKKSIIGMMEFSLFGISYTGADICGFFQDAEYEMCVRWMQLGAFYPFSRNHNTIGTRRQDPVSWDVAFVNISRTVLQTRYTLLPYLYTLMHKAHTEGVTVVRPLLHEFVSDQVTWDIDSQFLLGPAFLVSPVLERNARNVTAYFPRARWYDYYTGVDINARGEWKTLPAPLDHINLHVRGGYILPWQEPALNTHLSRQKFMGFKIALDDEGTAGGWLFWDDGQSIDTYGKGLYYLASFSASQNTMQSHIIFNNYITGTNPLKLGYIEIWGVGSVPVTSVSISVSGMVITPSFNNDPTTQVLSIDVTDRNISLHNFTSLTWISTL

Ki (Alpha-glucosidase [1]): 56 µM
IC50 (Alpha-glucosidase [2]): 60.5 µM
Structure (SMILES): O=C(Cn1c(-c2ccc(Cl)cc2)nc2ccccc2c1=O)N/N=C\c1cn(-c2ccccc2)nc1-c1ccc(Br)cc1

inhibition [3]: Active
inhibition [4]: inactive
Structure (SMILES): Cc1ccc(NC(=O)Cn2cc(COc3ccc(C4Nc5ccccc5C(=O)N4Nc4ccccc4)cc3)nn2)c(C)c1 (stereo not given)

IC50 [5]: 2.8 µM
Structure (SMILES): O=C(Cn1c(Cc2ccc(Br)cc2)nc2ccccc2c1=O)NNC(=O)c1cc2ccccc2oc1=O
